This is an account of results in ChEMBL document CHEMBL1671806, “New imidazolidinedione derivatives as antimalarial agents” (Bioorg Med Chem, 2011).

Series [1] concerns Plasmodium cynomolgi. Put plainly: Antiplasmodial activity against Plasmodium cynomolgi sporozoites infected in Rhesus monkey assessed as delay in detection of parasites in blood at 1.78 mg/kg/day, po administered for three consecutive days before infection. Format: functional.
The test system of series [2] is Plasmodium cynomolgi. Put plainly: Antiplasmodial activity against Plasmodium cynomolgi sporozoites infected in Rhesus monkey assessed as duration for detection of parasites in blood at 1.78 mg/kg/day, po administered for three consecutive days before infection (reference value: 8 days). Format: functional.
In series [3] the test system is Plasmodium cynomolgi. The series can be described thus: Antiplasmodial activity against Plasmodium cynomolgi sporozoites infected in Rhesus monkey assessed as duration for detection of parasites in blood at 0.316 mg/kg/day, po administered for three consecutive days before infection (reference value: 8 days). Format: functional.
Series [4] concerns Plasmodium cynomolgi. The series can be described thus: Antiplasmodial activity against Plasmodium cynomolgi sporozoites infected in Rhesus monkey assessed as delay in detection of parasites in blood at 0.316 mg/kg/day, po administered for three consecutive days before infection. Format: functional.
Series [5] has as its system Plasmodium berghei. Put plainly: Antiplasmodial activity against Plasmodium berghei sporozoites infected in orally dosed mouse administered for three consecutive days one day before infection. Format: functional. The note with it: po, 24 h, read-out: MED. The method in brief: (§1)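 Mice were inoculated with P. berghei sporozoites. For oral dosing, compounds were ground and suspended in hydroxyethylcellulose plus Tween 80; for sc dosing, they were suspended in peanut oil. Doses were given once daily on three consecutive days: the day before, 4 h before, and the day after inoculation. Several dose levels were used, up to 320 mg/kg/day. Cure was scored.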

Series [6] deals with Plasmodium falciparum. Put plainly: Antimicrobial activity against Plasmodium falciparum D6 by microdilution method. Format: functional, organism-based. The note with it: Plasmodium falciparum, D6; read-out: IC50. (Dilution methods test growth across graded concentrations, often in twofold steps.)
Series [7] has as its system Plasmodium falciparum. The series can be described thus: Antimicrobial activity against Plasmodium falciparum W2 by microdilution method. The following applies: Plasmodium falciparum, W2; read-out: IC50. Format: functional, organism-based.
For series [8], the system named is Plasmodium cynomolgi. The series can be described thus: Antiplasmodial activity against Plasmodium cynomolgi sporozoites infected in Rhesus monkey assessed as delay in detection of parasites in blood at 30 mg/kg/day, im administered for three consecutive days before infection. Format: functional. The note with it: route intramuscular.
The subject of series [9] is Plasmodium cynomolgi. The series can be described thus: Antiplasmodial activity against Plasmodium cynomolgi sporozoites infected in Rhesus monkey assessed as duration for detection of parasites in blood at 30 mg/kg/day, im administered for three consecutive days before infection (reference value: 8 days). The note with it: route intramuscular. Format: functional.
The subject of series [10] is Plasmodium cynomolgi. Put plainly: Antiplasmodial activity against Plasmodium cynomolgi sporozoites infected in Rhesus monkey assessed as delay in detection of parasites in blood at 50 mg/kg/day, po administered for three consecutive days before infection. Format: functional.
The subject of series [11] is Plasmodium cynomolgi. The series can be described thus: Antiplasmodial activity against Plasmodium cynomolgi sporozoites infected in Rhesus monkey assessed as duration for detection of parasites in blood at 50 mg/kg/day, po administered for three consecutive days before infection (reference value: 8 days). Format: functional.
A short description of series [12]: Toxicity in Plasmodium berghei sporozoites infected orally dosed mouse administered for three consecutive days one day before infection. Format: organism-based. The note with it: in vivo, po. In short, it runs like this: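 Mice received P. berghei sporozoites. Each compound was ground and suspended in hydroxyethylcellulose plus Tween 80, then given orally at several dose levels up to 320 mg/kg/day. Dosing was once daily for three consecutive days: the day before, 4 h before, and the day after sporozoite inoculation.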

The species entered for a further series is Mus musculus. The series can be described thus: Metabolic stability in mouse liver microsome by LC-MS/MS method. The note with it: liver microsomes. In general terms: Microsomes from liver hold many membrane-bound enzymes, among them those of drug oxidation.
The species named for the next series is Homo sapiens. Put plainly: Metabolic stability in human liver microsome by LC-MS/MS method. The note with it: liver microsomes.
Series [13] deals with Plasmodium berghei. The series can be described thus: Antiplasmodial activity against Plasmodium berghei sporozoites infected in orally dosed mouse assessed as cure from infection 160 mg/kg/day, po administered for three consecutive days before infection measured after at day 31. Format: functional, organism-based. In short, it runs like this: as §1
Series [14] relates to Plasmodium cynomolgi. The series can be described thus: Antiplasmodial activity against Plasmodium cynomolgi sporozoites infected in Rhesus monkey assessed as relapse time at 10 mg/kg/day, po administered for 7 consecutive days.

The source made the active and inactive calls.

What is called IC50 is the point on the concentration scale where inhibition reaches its midpoint. A word on the half-life: it is the time needed for the level to fall by half in the phase considered.

As for `COc1cc(NC(C)CCCN)c2ncccc2c1` (stereo unspecified) [PRIMAQUINE], the Time is 5 days in the series on Plasmodium cynomolgi [1] and 13 days in the series with Plasmodium cynomolgi [2].
With `COc1cc(C)c2c(Oc3cccc(C(F)(F)F)c3)c(OC)cc(NC(C)CCCN)c2n1` (stereo unspecified) [TAFENOQUINE], the figures for the Time in the series with Plasmodium cynomolgi [3] and with Plasmodium cynomolgi [4] were 10 days and 2 days, respectively.
As to `CC(C)N/C(=N\C1=NC(=O)C(=O)N1C(C)C)Nc1ccc(Cl)c(Cl)c1`, in the series with Plasmodium berghei [5], the minimal effective dose worked out at 160 mg/kg/day. Moreover, the IC50 in the series with Plasmodium falciparum [6] and in the series with Plasmodium falciparum [7] was above 6 µg/mL in each case. Moreover, the Time in the series with Plasmodium cynomolgi [8] turned out to be 54 days; in the series on Plasmodium cynomolgi [9], 62 days; in the series on Plasmodium cynomolgi [10] it was 3 days; in the series on Plasmodium cynomolgi [11], 11 days. In series [12], this compound gave an MTD at 3 days of at least 160 mg/kg/day. The half-life in the series filed under Mus musculus and in the series listed under Homo sapiens was above 1 h each time. The result in the series on Plasmodium berghei [13] was Active.
For `CCN(CC)CCCC(C)Nc1ccnc2cc(Cl)ccc12` (stereo unspecified) [CHLOROQUINE], the Time in the series on Plasmodium cynomolgi [14] stood at 11 days.
